The list is not random: actives were taken first. Their share in the collection is about 3.5%.
RGS4 act: potentiators or activators of RGS4; HEK293 M3R/inducible RGS4, carbachol calcium flux Fluo4; active compounds read low; B-score at 10 µM; actives 0.92% (n = 310,000); AID 463111;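 active = B-score of the integrated calcium signal more than 4 SD below the library mean, with starting fluorescence not abnormally high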;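 also: negative B-score means reduced calcium response which marks RGS4 activation or potentiation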
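Reagent: ECmax carbachol challenge; Test system: M3R-expressing HEK293 line, RGS4 induced by doxycycline; Schedule: overnight RGS4 induction, 30 min dye load 37 °C, 20 min compound RT; Detection: calcium dye Fluo4 fluorescence; Read-out: Agonist-evoked peak-minus-minimum fluorescence over baseline, integrated ratio, B score.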
MrgX1 antagonist: blocks BAM8-22 activation of human MrgX1 receptor | B-score at 10 µM | MRGX1-HEK293 calcium flux, Fluo-4, BAM8-22 antagonism; active compounds read low | Q96LB2 | actives 1.3% (n = 310,000);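 active = calcium-response B-score plate-corrected more than 3 library SD below zero, starting fluorescence within 5 deviations, no agonist response on first addition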;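 also: peak minus trough fluorescence over baseline after final BAM8-22 challenge near maximal dose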
Target sequence (Q96LB2 whole entry, looked up): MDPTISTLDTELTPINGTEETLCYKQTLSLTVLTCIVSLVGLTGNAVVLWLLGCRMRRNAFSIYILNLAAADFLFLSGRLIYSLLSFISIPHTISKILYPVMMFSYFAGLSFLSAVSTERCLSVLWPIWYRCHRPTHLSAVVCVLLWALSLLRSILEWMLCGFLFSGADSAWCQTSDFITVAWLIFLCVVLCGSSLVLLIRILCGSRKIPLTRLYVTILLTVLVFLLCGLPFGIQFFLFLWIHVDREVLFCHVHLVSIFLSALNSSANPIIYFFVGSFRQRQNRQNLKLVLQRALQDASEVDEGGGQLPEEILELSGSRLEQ
MrgX1 ag: human MrgX1 receptor agonism, primary screen. Q96LB2. MrgX1-HEK293 cells, Fluo-4 calcium fluorescence, agonist mode; active compounds read high. B-score at 10 µM. actives 0.44% (n = 310,000). AID 588627;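 active = calcium response B-score plate-corrected fluorescence ratio at least 3 library SD, with starting fluorescence B-score inside 5 SD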
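Test system: HEK293 cells stably expressing human MrgX1 receptor; amount: 15,000 cells per well; doses: compound delivered in addition one of three; times: overnight plating before 1 h dye loading; detection: Fluo-4 NW calcium-flux fluorescence, kinetic read; read-out basis: B-scored fluorescence response ratio; controls: positive and negative controls per plate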
RGS4 block: human RGS4 inhibition. P49798. B-score at 10 µM. AID 463165. actives 0.45% (n = 310,000). HEK293 M3R/RGS4 inducible, Fluo-4 calcium flux; active compounds read high; triggered by carbachol at its EC20;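 active = B-score, a plate-corrected calcium signal, over three deviations above library mean, with baseline fluorescence within five deviations of library mean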;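 also: RGS4 expression induced by doxycycline in cells with stable M3 receptor; B-score is computed from the integrated fluorescence ratio over baseline after carbachol; higher B-score means a larger calcium signal and so more RGS4 inhibition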
Target sequence (P49798 whole entry, looked up): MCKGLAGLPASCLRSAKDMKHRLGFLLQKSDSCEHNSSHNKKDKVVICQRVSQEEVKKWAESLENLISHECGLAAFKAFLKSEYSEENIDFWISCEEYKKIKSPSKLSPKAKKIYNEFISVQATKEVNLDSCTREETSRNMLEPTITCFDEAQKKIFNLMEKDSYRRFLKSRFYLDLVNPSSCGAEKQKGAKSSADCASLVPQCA
MrgX1 PAM: allosterically activates human MrgX1 receptor signaling; actives 0.63% (n = 310,000); MrgX1-HEK293, Fluo-4 calcium flux, FDSS; active compounds read high; B-score at 10 µM; Q96LB2;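 active = plate-corrected calcium response at least 3 library SD above typical, normal starting fluorescence, not activating the receptor alone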;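 also: compound read alongside a low EC10 to EC30 dose of BAM8-22 agonist; peak minus trough fluorescence over baseline measured at the second addition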
* hit, by the source's call; i = inactive; · = no result shown.

SMILES	RGS4 act	MrgX1 antagonist	MrgX1 ag	RGS4 block	MrgX1 PAM
CCOc1ccc(NC(=O)CSc2nnc(Cc3cccn3C)n2-c2ccc(OC)cc2)cc1	i	-5.7*	i	i	i
NC(N)=N/N=C/c1ccc(OS(=O)(=O)c2ccccc2)cc1	-8.4*	i	30*	i	i
Cc1cc(-n2c(C)cc(C(=O)CSc3nncn3C(C)C)c2C)no1	i	i	i	i	i
Cc1cccc(C(=O)N2CCN=C2SCc2ccc([N+](=O)[O-])cc2)c1	-8.6*	i	i	i	i
COc1ccccc1N1CCN(CCCCOc2ccc(C)cc2C)CC1	i	i	i	i	i
O=C(Nc1ccccc1)c1ccc(-c2ccc(Br)cc2)o1	i	i	i	i	i
CC(C)[C@H](NS(=O)(=O)c1ccccc1)C(=O)OCC(=O)Nc1ccccc1Sc1ccccc1	i	-6.4*	i	i	i
Cc1ccc(NC(=O)CO/N=C/c2ccc(N(C)C)cc2)cc1	i	-4.8*	i	i	i
COc1cccc(CNC(=O)COc2ccc(C(=O)c3ccccc3)cc2)c1	i	i	i	i	i
O=C(NC(C(=O)N/N=C/c1ccncc1)c1n[nH]c(=O)c2ccccc12)c1ccccc1 (stereo not drawn)	i	i	i	i	i
COc1ccc(/C=N/NC(=O)CN(Cc2ccccc2)S(=O)(=O)c2ccc3c(c2)OCCO3)cc1	i	-6.2*	i	i	i
COc1ccc(N2C(=O)CS/C2=N\C(=S)Nc2ccccc2)cc1	i	i	i	i	i
CN(C)CC/C=C1/c2ccccc2Sc2c(O)cc(Cl)cc21	-7.3*	i	i	i	i
CCCCN1C(=O)/C(=C/C=C2\N(C)c3ccccc3C2(C)C)SC1=S	i	-15*	i	i	i
COc1cccc(CN2CCCC(C(=O)c3ccc4c(c3)OCO4)C2)c1O (stereo not drawn)	i	i	i	i	i
COc1ccc(/C=C/C(=O)NCCc2ccc(OC)c(OC)c2)cc1	i	i	i	i	i
O=C(OCC1OC(n2ncc(=O)[nH]c2=O)C(OC(=O)c2ccccc2)C1OC(=O)c1ccccc1)c1ccccc1 (stereo not drawn)	-7.2*	i	i	i	i
O=C(/C=C/c1ccc(OC(F)F)cc1)Nc1cccc(S(=O)(=O)NC2=NCCCCC2)c1	i	-8.2*	i	i	i
N#CC1=C(N)SC(N)=C(C#N)C1Cc1ccccc1	i	i	i	i	i
CC1CCCCC1NC(=O)CCNS(=O)(=O)c1cc(Br)cnc1N (stereo not drawn)	i	i	i	i	i
COc1ccc(-c2nc(N3CCCC3)[nH]c(=O)c2C#N)cc1	i	i	i	i	i
COc1ccccc1C(CNC(=O)c1cccc(S(=O)(=O)Nc2ccc(C)cc2)c1)N1CCCC1 (stereo not drawn)	i	i	i	i	i
Oc1ccc(C[C@H]2CNCCN2CC2(c3ccccc3)CC2)cc1	i	i	i	i	i
COC(=O)c1c(N2C(=O)[C@H]3[C@@H](C2=O)[C@]2(C(=O)Nc4ccccc42)N2CCC[C@@H]32)sc(C)c1C	i	i	i	i	i
CC/C(=N/OC(=O)c1cccc(C)c1)C(=O)c1cccs1	i	i	i	i	i
SMILES	RGS4 act	MrgX1 antagonist	MrgX1 ag	RGS4 block	MrgX1 PAM
Cc1ccc(S(=O)(=O)N2[C@@H](c3ccc(Cl)cc3)C(C(=O)O)=CC[C@H]2c2cccc(Cl)c2)cc1	·	i	30*	·	i
O=C(CSc1n[nH]c(=O)n1C1CC1)NCc1ccccc1Cl	i	i	i	i	i
COc1cccc(CN2CCN(C(=O)c3cc(-c4ccncc4)nc4ccc(C)cc34)CC2)c1	-7*	i	i	i	i
COc1ccc(-n2ccnc(SCC(=O)NCc3ccccc3Cl)c2=O)cc1	i	i	i	i	i
c1ccc(-c2nc3cccnc3nc2-c2ccccc2)cc1	i	i	i	i	i
CCCCN(C(=O)c1cccc(S(=O)(=O)N2CCN(Cc3ccccc3)CC2)c1)c1ccccc1	i	-4.7*	i	i	i
COc1cc(C2C(C#N)=C(N)N(N(C)C)C3=C2C(=O)CCC3)ccc1O (stereo not drawn)	i	i	i	i	i
CC(C)(C)c1ccc(C(=O)N2CCC(C(=O)NC3CC3)CC2)cc1	i	i	i	i	i
O=S(=O)(Nc1cc(Cl)ccc1N1CCCCC1)c1cccs1	i	-13*	i	i	i
C#CCOCCOCCOCCNc1nc(N2CCN(C(=O)CCCCCCCCCCNC(=O)[C@H]([C@@H](C)CC)n3cc(CCCCN=C(N)N)nn3)CC2)nc(N2CCN(C(=O)CCCCCCCCCCNC(=O)[C@H](CCCCN)n3cc(C)nn3)CC2)n1	·	i	122*	·	i
COc1ccc(/C=N/n2c(C3CCCCC3)n[nH]c2=S)c(OC)c1	i	i	i	i	i
Cc1ccc(S(=O)(=O)N2CCC(C(=O)N/N=C/c3cccnc3)CC2)cc1	i	-5.2*	i	i	i
CCOCCCNc1nc2c(C)cccn2c(=O)c1/C=C1\SC(=S)N(C(C)CC)C1=O (stereo not drawn)	i	-15*	i	i	i
CCOC(=O)c1nn(-c2ccc(Cl)cc2)c(=O)c(C#N)c1C	i	i	i	i	i
O=C(CCC(=O)OCC(=O)c1ccc(Cl)cc1Cl)Nc1cccc2cccnc12	i	-8.4*	i	i	i
Cc1cc(C)c2nc3sc(C(=O)N4CCOCC4)c(N)c3cc2c1	i	i	49*	i	i
CCOC(=O)COn1c(-c2cccc(Cl)c2)nc2ccc([N+](=O)[O-])cc21	i	-6.2*	i	i	i
COc1cc(NC(=O)c2cc3cccc(OC)c3o2)cc(C(=O)Nc2cccc(C(F)(F)F)c2)c1	-8.2*	-5.2*	i	i	i

From PubChem BioAssay
